The text below walks through data of ChEMBL document CHEMBL4017500 (J Med Chem, 2017).

A word on the IC50: it is the point on the concentration scale where inhibition reaches its midpoint.

Series [1] concerns Bacteria. Nature of the series: Binding affinity to bacterial CoCoNDM-1 expressed in Escherichia coli BL21(DE3) assessed as metal stripping at 2 equiv by 1H NMR spectroscopic method. A digest of the protocol:
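Apo-NDM-1 concentrated to ~1 mM and loaded with 2 equiv CoCl2. Samples in 50 mM HEPES, 150 mM NaCl, 10% D2O, pH 6.8. Compounds from 50–100 mM DMSO stocks titrated in ~5 μL aliquots. 1H spectra recorded at 292 K, 300.16 MHz.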

Series [2] has as its system Bacteria. Nature of the series: Binding affinity to bacterial CoCoNDM-1 expressed in Escherichia coli BL21(DE3) assessed as metal stripping at 1 to 2 equiv after 30 mins by UV-Visible spectroscopic method. The method, boiled down:
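Apo-NDM-1 at 300 μM in 50 mM HEPES, 150 mM NaCl, pH 6.8, loaded with 2 molar equiv CoCl2. […] Absorbance read 300–700 nm at 25 °C as difference spectra against buffer blank, normalized at 700 nm.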

Series [3] in a line: Fluorescence quenching activity assessed as reduction in tryptophan fluorescence up to 32 uM after 30 mins by luminescence spectrometric method. Set-up: scale not given: the % may be the effect or the level left. The method, boiled down:
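NDM-1 (2 μM final) in 50 mM HEPES pH 7.5 with compound at 4–32 μM for 30 min. Excitation 280 nm, emission scanned 300–400 nm, intensity taken at 348 nm. Scaled with buffer as 0% and inhibitor-free enzyme as 100%. Free L-tryptophan (2 μM) run as control.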

Another series has as its system Escherichia coli. Nature of the series: Effect on growth of Escherichia coli isolate Ah8.71 at 100 mg/L after 18 to 20 hrs by broth microdilution assay. A digest of the protocol: (§1)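 Mueller-Hinton broth microdilution per CLSI, triplicate. blaNDM-1 clinical isolates grown from OD600 0.1 to 0.224 (~1–2 × 10^8 CFU/mL), diluted 3 μL into 4997 μL MH, and 100 μL added to 100 μL of compound (100 mg/L) alone. Incubated 37 °C for 18–20 h, then scored for growth.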
A general note: Dilution methods test growth across graded concentrations, often in twofold steps.

In another series the test system is Klebsiella pneumoniae. Nature of the series: Effect on growth of Klebsiella pneumoniae isolate Pd1.48 at 100 mg/L after 18 to 20 hrs by broth microdilution assay. A digest of the protocol:
as §1

The next series addresses Beta-lactamase VIM-2 (Pseudomonas aeruginosa, UniProt Q9K2N0). The series can be described thus: Inhibition of Pseudomonas aeruginosa VIM2 expressed in Escherichia coli BL21(DE3) using fluorocillin as substrate preincubated for 10 mins followed by substrate addition measured after 20 mins by HTS assay.

The source made the active and inactive calls. No cut-off for these calls is given here.

`Nc1cccc(-c2cc(C(=O)O)nc(C(=O)O)c2)c1`: the outcome in the series with Bacteria [1] and in the series with Bacteria [2] was Active. Also, the Activity is 50% in series [3], “Non-Toxic” in the series with Escherichia coli and “Non-Toxic” with Klebsiella pneumoniae. The molecule also had an IC50 at Beta-lactamase VIM-2 of 210 nM.
